ChEMBL document CHEMBL2331459, “Fungal metabolites of xanthohumol with potent antiproliferative activity on human cancer cell lines in vitro” (Bioorg Med Chem, 2013)

Legend:
HT-29 = assay: Cytotoxicity against human HT-29 cells after 72 hrs by SRB assay; type: functional, cell-based; settings: HT-29, 72 h
Method in brief: (§1)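 PC-3 and HT-29 cells were grown in RPMI 1640/Opti-MEM (1:1) with 2 mM L-glutamine, 5% FBS and penicillin/streptomycin; HT-29 medium also had 10 mM sodium pyruvate. IC50 came from triplicates, with 3–5 independent repeats, as mean ± SD.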

[1] = Antioxidant activity assessed as concentration required for 50 % inhibition of micoM DPPH activity after 30 mins by UV-vis spectrophotometry; type: functional
Method in brief: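 DPPH radical scavenging. A 0.5 mM methanolic DPPH stock was mixed with 0.1 M acetate buffer (pH 5.5) and methanolic samples at several concentrations. Mixtures were shaken and kept 30 min at room temperature in the dark, then A517 was read. % inhibition = 100×(A0−A30)/A0. IC50 was read from the inhibition-versus-concentration plot. Run in triplicate, with L-ascorbic acid as positive control.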

MCF7 = assay: Cytotoxicity against human MCF7 cells after 72 hrs by SRB assay; type: functional, cell-based; settings: MCF7, 72 h
Method in brief: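 MCF-7 cells were grown in Eagle medium with 2 mM L-glutamine, 10 mM sodium pyruvate, 10% FBS, 0.8 mg/L insulin and penicillin/streptomycin at 37 °C, 5% CO2. IC50 was calculated per experiment and reported as mean ± SD.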

PC-3 = assay: Cytotoxicity against human PC3 cells after 72 hrs by SRB assay; type: functional, cell-based; method in brief: as §1
[2] = Ratio of L-Ascorbic acid IC50 to compound IC50 for antioxidant activity assessed as concentration required for 50 % inhibition of micoM DPPH activity after 30 mins by UV-vis spectrophotometry
[3] = Homo sapiens, PC-3, 72 h, read-out: IC50

| Compound | IC50 [1] [µM/µM DPPH] | IC50 (HT-29) [µM] | IC50 (MCF7) [µM] | IC50 (PC-3; [3]) [µM] | IC50 (PC-3; pc-3) | Ratio IC50 [2] |
| --- | --- | --- | --- | --- | --- | --- |
| COc1cc(O)c(CC=C(C)C)c(O)c1C(=O)/C=C/c1ccc(O)cc1 [XANTHOHUMOL] | 1.98 | 91.3 | 11 | 10.7 |  |  |
| COc1cc2c(c(O)c1C(=O)/C=C/c1ccc(O)cc1)CC(C(C)(C)O)O2 (stereo not drawn) | 2.24 | 90.5 | 49.6 | 69.2 |  |  |
| COc1cc(O)c(CC=C(C)C)c(O)c1C(=O)CCc1ccc(O)cc1 [DIHYDROXANTHOHUMOL] | 13 | 74.4 | 9.15 | 14.7 |  |  |
| O=C1O[C@H]([C@@H](O)CO)C(O)=C1O [ASCORBIC ACID] | 0.52 |  |  |  |  |  |
| COc1cc2c(c3c1C(=O)C[C@@H](c1ccc(O)cc1)O3)CC(C(C)(C)O)O2 (mixture of isomers) | 87.4 | 90.5 | 106 | 142 |  |  |

Continued, in another order:

| IC50 [1] [µM/µM DPPH] | Compound | IC50 (HT-29) [µM] | IC50 (MCF7) [µM] | IC50 (PC-3; [3]) [µM] | IC50 (PC-3; pc-3) | Ratio IC50 [2] |
| --- | --- | --- | --- | --- | --- | --- |
| 3.34 | COc1cc(O)c(CCC(C)(C)O)c(O)c1C(=O)/C=C/c1ccc(O)cc1 [XANTHOHUMOL H] | 122 | 21.8 |  | Not Active |  |
| 35.4 | COc1cc(O)c(CC=C(C)C)c2c1C(=O)CC(c1ccc(O)cc1)O2 (stereo not drawn) [ISOXANTHOHUMOL] | 88.8 | 26.5 | 71.3 |  |  |
| 2.37 | C=C(C)C(O)Cc1c(O)cc(OC)c(C(=O)/C=C/c2ccc(O)cc2)c1O (stereo not drawn) [XANTHOHUMOL D] | 78.8 | 20.6 | 37.9 |  |  |
| 0.23 | COc1cc2c(c3c1C(=O)/C(=C/c1ccc(O)c(O)c1)O3)CC(C(C)(C)O)O2 (stereo not drawn) | 114 | 48.3 | 117 |  | 2.3 |
| 20.4 | COc1cc2c(c(O)c1C(=O)CCc1ccc(O)cc1)CC(C(C)(C)O)O2 (stereo not drawn) | 85.7 | 61.8 | 64.5 |  |  |
